Measured values: ChEMBL document CHEMBL1138555, “N-acylated and N,N'-diacylated imidazolidine-2-thione derivatives and N,N'-diacylated tetrahydropyrimidine-2(1H)-thione analogues: synthesis and antiproliferative activity” (Eur J Med Chem, 2009)
pIC50: −log10 of the molar value.

Legend:
MDA-MB-231 = assay: Growth inhibition of human MDA-MB-231 cells after 48 hrs by sulforhodamine B assay; type: functional; conditions: MDA-MB-231, 48 h
Method in brief: (§1)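 NCI screen panel. Five 10-fold concentrations from 10^-4 to 10^-8 M. Exposure for the last 48 h of a 72 h incubation. Growth estimated by sulforhodamine B protein assay. GI50 is the concentration giving 50% growth inhibition. Where that level was not reached or was exceeded, the value is given as above or below the highest or lowest concentration tested.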

BT-549 = assay: Growth inhibition of human BT549 cells after 48 hrs by sulforhodamine B assay; type: functional; conditions: BT-549, 48 h; method in brief: as §1
OVCAR-3 = assay: Growth inhibition of human OVCAR-3 cells after 48 hrs by sulforhodamine B assay; type: functional; conditions: OVCAR-3, 48 h; method in brief: as §1
T47D = assay: Growth inhibition of human T47D cells after 48 hrs by sulforhodamine B assay; type: functional
Method in brief: (§2)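 NCI in vitro panel screen. Compounds tested at five 10-fold dilutions, 10^-4 to 10^-8 M. Cells in 96-well plates were exposed for the last 48 h of a 72 h incubation. Viability/growth was read by sulforhodamine B protein assay. GI50 is the concentration giving 50% growth inhibition. Values beyond the tested range are reported as greater or less than the maximum or minimum concentration.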

NCI-H322M = assay: Growth inhibition of human NCI-H322M cells after 48 hrs by sulforhodamine B assay; type: functional; method in brief: as §1
LOX IMVI = assay: Growth inhibition of human LOXIMVI cells after 48 hrs by sulforhodamine B assay; type: functional; method in brief: as §1
NCI/ADR-RES = assay: Growth inhibition of human NCI/ADR-RES cells after 48 hrs by sulforhodamine B assay; type: functional; method in brief: as §1
HT-29 = assay: Growth inhibition of human HT-29 cells after 48 hrs by sulforhodamine B assay; type: functional; conditions: HT-29, 48 h; method in brief: as §1
[1] = Growth inhibition of human Hs 578T cells after 48 hrs by sulforhodamine B assay; type: functional; method in brief: as §1
A498 = assay: Growth inhibition of human A498 cells after 48 hrs by sulforhodamine B assay; type: functional; conditions: A498, 48 h; method in brief: as §1
NCI-H460 = assay: Growth inhibition of human NCI-H460 cells after 48 hrs by sulforhodamine B assay; type: functional; conditions: NCI-H460, 48 h; method in brief: as §1
SNB-19 = assay: Growth inhibition of human SNB19 cells after 48 hrs by sulforhodamine B assay; type: functional; conditions: SNB-19, 48 h; method in brief: as §2
SF-295 = assay: Growth inhibition of human SF295 cells after 48 hrs by sulforhodamine B assay; type: functional; conditions: SF-295, 48 h; method in brief: as §1
A549 = assay: Growth inhibition of human A549 cells after 48 hrs by sulforhodamine B assay; type: functional; conditions: A549, 48 h; method in brief: as §1
OVCAR-8 = assay: Growth inhibition of human OVCAR8 cells after 48 hrs by sulforhodamine B assay; type: functional; conditions: OVCAR-8, 48 h; method in brief: as §1
RXF 393 = assay: Growth inhibition of human RXF393 cells after 48 hrs by sulforhodamine B assay; type: functional; conditions: RXF 393, 48 h; method in brief: as §1
HCT-116 = assay: Growth inhibition of human HCT116 cells after 48 hrs by sulforhodamine B assay; type: functional; conditions: HCT-116, 48 h; method in brief: as §1
OVCAR-4 = assay: Growth inhibition of human OVCAR4 cells after 48 hrs by sulforhodamine B assay; type: functional; conditions: OVCAR-4, 48 h; method in brief: as §1
[2] = Growth inhibition of human […] cells after 48 hrs by sulforhodamine B assay; type: functional; method in brief: as §1
UACC-257 = assay: Growth inhibition of human UACC257 cells after 48 hrs by sulforhodamine B assay; type: functional; conditions: UACC-257, 48 h; method in brief: as §2
SNB-75 = assay: Growth inhibition of human SNB75 cells after 48 hrs by sulforhodamine B assay; type: functional; conditions: SNB-75, 48 h; method in brief: as §2
SK-OV-3 = assay: Growth inhibition of human SKOV3 cells after 48 hrs by sulforhodamine B assay; type: functional; conditions: SK-OV-3, 48 h; method in brief: as §1
SK-MEL-2 = assay: Growth inhibition of human SK-MEL-2 cells after 48 hrs by sulforhodamine B assay; type: functional; conditions: SK-MEL-2, 48 h; method in brief: as §1
HL-60(TB) = assay: Growth inhibition of human HL-60(TB) cells after 48 hrs by sulforhodamine B assay; type: functional; conditions: HL-60, 48 h
Method in brief: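 NCI 60-cell-line screen protocol: cells exposed to compound at five 10-fold dilutions from 10^-4 to 10^-8 M for the last 48 h of a 72 h incubation. Sulforhodamine B protein assay estimated viability/growth. GI50 (50% growth inhibition) derived; where not reached or exceeded, reported as greater or less than the highest or lowest concentration tested.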

SF-268 = assay: Growth inhibition of human SF268 cells after 48 hrs by sulforhodamine B assay; type: functional; conditions: SF-268, 48 h; method in brief: as §1
M14 = assay: Growth inhibition of human M14 cells after 48 hrs by sulforhodamine B assay; type: functional; conditions: M14, 48 h; method in brief: as §1
SW-620 = assay: Growth inhibition of human SW620 cells after 48 hrs by sulforhodamine B assay; type: functional; conditions: SW-620, 48 h; method in brief: as §2
COLO 205 = assay: Growth inhibition of human COLO205 cells after 48 hrs by sulforhodamine B assay; type: functional; conditions: COLO 205, 48 h; method in brief: as §1
HOP-92 = assay: Growth inhibition of human HOP92 cells after 48 hrs by sulforhodamine B assay; type: functional; conditions: HOP-92, 48 h; method in brief: as §1
U-251 = assay: Growth inhibition of human U251 cells after 48 hrs by sulforhodamine B assay; type: functional; conditions: U-251, 48 h; method in brief: as §2
ACHN = assay: Growth inhibition of human ACHN cells after 48 hrs by sulforhodamine B assay; type: functional; method in brief: as §1
HCT-15 = assay: Growth inhibition of human HCT15 cells after 48 hrs by sulforhodamine B assay; type: functional; conditions: HCT-15, 48 h; method in brief: as §1
Malme-3M = assay: Growth inhibition of human MALME-3M cells after 48 hrs by sulforhodamine B assay; type: functional; method in brief: as §1
NCI-H23 = assay: Growth inhibition of human NCI-H23 cells after 48 hrs by sulforhodamine B assay; type: functional; conditions: NCI-H23, 48 h; method in brief: as §1
UACC-62 = assay: Growth inhibition of human UACC62 cells after 48 hrs by sulforhodamine B assay; type: functional; conditions: UACC-62, 48 h; method in brief: as §2
NCI-H226 = assay: Growth inhibition of human NCI-H226 cells after 48 hrs by sulforhodamine B assay; type: functional; conditions: NCI-H226, 48 h; method in brief: as §1
SF-539 = assay: Growth inhibition of human SF539 cells after 48 hrs by sulforhodamine B assay; type: functional; conditions: SF-539, 48 h; method in brief: as §1
TK-10 = assay: Growth inhibition of human TK10 cells after 48 hrs by sulforhodamine B assay; type: functional; conditions: TK-10, 48 h; method in brief: as §2
MDA-MB-435 = assay: Growth inhibition of human MDA-MB-435 cells after 48 hrs by sulforhodamine B assay; type: functional; conditions: MDA-MB-435, 48 h; method in brief: as §1
MT4 = assay: Antiproliferative activity against human MT4 cells assessed as reduction of growth by MTT assay; type: functional, cell-based
Method in brief: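 MT-4 lymphoblastoid T cells (ATCC) in RPMI 1640 with 10% FCS, penicillin/streptomycin, checked for mycoplasma. 1 × 10⁴ mock-infected cells per well with serial dilutions from a 100 mM DMSO stock. Incubated 4 days at 37 °C, viable cells counted by MTT. IC50 versus untreated controls by linear regression. Mean of three separate experiments.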

MOLT-4 = assay: Growth inhibition of human MOLT4 cells after 48 hrs by sulforhodamine B assay; type: functional; conditions: MOLT-4, 48 h; method in brief: as §1

COc1cc(C(=O)N2CCN(C(=O)c3cc(OC)c(OC)c(OC)c3)C2=S)cc(OC)c1OC
GI50 (MDA-MB-231): 16.7 µM
GI50 (BT-549): 17.4 µM
GI50 (OVCAR-3): 15.2 µM
GI50 (T47D): 13.1 µM
GI50 (NCI-H322M): 17.4 µM
GI50 (LOX IMVI): 15.4 µM
GI50 (NCI/ADR-RES): 26.8 µM
GI50 (HT-29): 22.7 µM
GI50 [1]: 24.7 µM
GI50 (A498): 17.7 µM
GI50 (NCI-H460): 27.2 µM
GI50 (SNB-19): 18.5 µM
GI50 (SF-295): 19 µM
GI50 (A549): 19.9 µM
GI50 (OVCAR-8): 21.9 µM
GI50 (RXF 393): 14.3 µM
GI50 (HCT-116): 18.2 µM
GI50 (OVCAR-4): 16.9 µM
GI50 [2]: 3700 nM
GI50 (UACC-257): 21.7 µM
GI50 (SNB-75): 7.1 µM
GI50 (SK-OV-3): 20.2 µM
GI50 (SK-MEL-2): 16.3 µM
GI50 (HL-60(TB)): 16 µM
GI50 (SF-268): 11.5 µM
GI50 (M14): 16.8 µM
GI50 (SW-620): 20.3 µM
GI50 (COLO 205): 19.4 µM
GI50 (HOP-92): 16.1 µM
GI50 (U-251): 16.3 µM
GI50 (ACHN): 17.8 µM
GI50 (HCT-15): 20.2 µM
GI50 (Malme-3M): 13.4 µM
GI50 (NCI-H23): 18.7 µM
GI50 (UACC-62): 14.9 µM
GI50 (NCI-H226): 19.5 µM
GI50 (SF-539): 14.5 µM
GI50 (TK-10): 17 µM
GI50 (MDA-MB-435): 13.1 µM
pIC50 (MT4): 5.15
GI50 (MOLT-4): 23.5 µM

O=CN1CCN(C(=O)c2ccco2)C1=S
GI50 (MDA-MB-231): 15.9 µM
GI50 (BT-549): 2.3 µM
GI50 (OVCAR-3): 4.2 µM
GI50 (T47D): 4 µM
GI50 (NCI-H322M): 18.5 µM
GI50 (LOX IMVI): 3.4 µM
GI50 (NCI/ADR-RES): 24.5 µM
GI50 (HT-29): 7.5 µM
GI50 [1]: 11 µM
GI50 (A498): 16.5 µM
GI50 (NCI-H460): 7.3 µM
GI50 (SNB-19): 24.6 µM
GI50 (SF-295): 21.4 µM
GI50 (A549): 12.5 µM
GI50 (OVCAR-8): 16.8 µM
GI50 (RXF 393): 3.3 µM
GI50 (HCT-116): 10.2 µM
GI50 (OVCAR-4): 18.6 µM
GI50 [2]: 1800 nM
GI50 (UACC-257): 11.7 µM
GI50 (SNB-75): 8.6 µM
GI50 (SK-OV-3): 26.6 µM
GI50 (SK-MEL-2): 16.5 µM
GI50 (HL-60(TB)): 2.8 µM
GI50 (SF-268): 3.9 µM
GI50 (M14): 10.7 µM
GI50 (SW-620): 5.5 µM
GI50 (COLO 205): 8.7 µM
GI50 (HOP-92): 11.5 µM
GI50 (U-251): 14.1 µM
GI50 (ACHN): 6.5 µM
GI50 (HCT-15): 5.6 µM
GI50 (Malme-3M): 8.3 µM
GI50 (NCI-H23): 16.7 µM
GI50 (UACC-62): 5 µM
GI50 (NCI-H226): 28.5 µM
GI50 (SF-539): 2.5 µM
GI50 (TK-10): 14.3 µM
GI50 (MDA-MB-435): 6.4 µM
pIC50 (MT4): 5.05
GI50 (MOLT-4): 4.6 µM

O=C(c1ccc(Cl)c(Cl)c1)N1CCN(C(=O)c2ccc(Cl)c(Cl)c2)C1=S
GI50 (MDA-MB-231): 18.8 µM
GI50 (BT-549): 23.6 µM
GI50 (OVCAR-3): 17.1 µM
GI50 (T47D): 17.5 µM
GI50 (NCI-H322M): 19.8 µM
GI50 (LOX IMVI): 7.6 µM
GI50 (NCI/ADR-RES): 34.4 µM
GI50 (HT-29): 24.2 µM
GI50 [1]: 29.1 µM
GI50 (A498): 20.2 µM
GI50 (NCI-H460): 22 µM
GI50 (SNB-19): 21.4 µM
GI50 (SF-295): 18.5 µM
GI50 (A549): 27.8 µM
GI50 (OVCAR-8): 19 µM
GI50 (RXF 393): 17.8 µM
GI50 (HCT-116): 18.1 µM
GI50 (OVCAR-4): 16.8 µM
GI50 [2]: 1800 nM
GI50 (UACC-257): 17.3 µM
GI50 (SNB-75): 18.9 µM
GI50 (SK-OV-3): 18.2 µM
GI50 (SK-MEL-2): 18.4 µM
GI50 (HL-60(TB)): 12.7 µM
GI50 (SF-268): 16.8 µM
GI50 (M14): 19.6 µM
GI50 (SW-620): 21.3 µM
GI50 (COLO 205): 17.7 µM
GI50 (HOP-92): 20 µM
GI50 (U-251): 16.4 µM
GI50 (ACHN): 19.2 µM
GI50 (HCT-15): 19.6 µM
GI50 (Malme-3M): 14.9 µM
GI50 (NCI-H23): 22 µM
GI50 (UACC-62): 18.1 µM
GI50 (NCI-H226): 19 µM
GI50 (SF-539): 15.1 µM
GI50 (TK-10): 18.5 µM
GI50 (MDA-MB-435): 15.4 µM
pIC50 (MT4): 5.34
GI50 (MOLT-4): 15.7 µM
